Source: PubChem BioAssay AID624022 (Broad Institute, 2012)

Target: Scavenger receptor class B member 1 (Mus musculus) (UniProt Q61009)
Test: inhibitors of SR-BI-mediated HDL cholesteryl ester uptake, dose response, orthogonal assay for SR-BI HDL uptake inhibitor project, cell-based, wild-type CHO mSR-BI, scintillation, powder samples (AID 624022)
Settings: CHO mSR-BI cells, [3H]CE-HDL uptake
Method in brief: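 Signal: scintillation counting; Material: mSR-BI CHO cells lacking LDLR; Schedule: 1 h pretreatment plus 2 h uptake at 37 °C; Also added: [3H]cholesteryl ester-HDL.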

Chain of Scavenger receptor class B member 1 (Mus musculus) (Q61009 whole entry, looked up): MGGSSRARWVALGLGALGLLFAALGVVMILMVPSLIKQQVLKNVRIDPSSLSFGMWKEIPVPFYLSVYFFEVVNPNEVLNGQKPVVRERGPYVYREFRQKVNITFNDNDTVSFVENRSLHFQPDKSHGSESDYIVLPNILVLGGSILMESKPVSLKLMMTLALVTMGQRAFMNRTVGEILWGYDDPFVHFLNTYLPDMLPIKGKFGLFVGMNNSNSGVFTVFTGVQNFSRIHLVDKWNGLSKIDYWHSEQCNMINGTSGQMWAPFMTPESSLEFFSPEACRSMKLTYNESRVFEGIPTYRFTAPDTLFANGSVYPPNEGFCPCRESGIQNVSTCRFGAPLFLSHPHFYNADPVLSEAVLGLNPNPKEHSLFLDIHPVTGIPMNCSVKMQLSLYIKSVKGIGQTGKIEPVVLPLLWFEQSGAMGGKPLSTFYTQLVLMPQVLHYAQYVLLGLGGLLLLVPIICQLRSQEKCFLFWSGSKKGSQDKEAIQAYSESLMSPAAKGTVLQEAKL

In the case of CC(C)NC(=O)Nc1ccc2c(c1)C(=O)N([C@H](C)CO)C[C@@H](C)[C@H](CN(C)S(=O)(=O)c1ccc(Cl)cc1)O2, the IC50 is reported as 0.5 µM.
